Screening results (PubChem BioAssay)
In the library only some 5.7% were active in any assay of this set; here they are far more common.
T cruzi repl: inhibitors of intracellular T. cruzi growth, primary screen, luminescence, NIH3T3 host cells; inhibition, % (concentration not given with the values); AID 1885, 2009; T. cruzi beta-gal in NIH3T3, 90 h; 300,000 compounds, 1.4% hits;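 active = mean inhibition across valid replicates above about 55%, limit read from the data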;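 also: signal also drops with host cell toxicity which is not excluded here; higher percent means less beta-gal luminescence so fewer parasites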
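System: Mouse NIH/3T3 fibroblasts infected with β-gal-expressing T. cruzi Tulahuen C4 | Quantity: NIH/3T3 cells, 5,000 per well | Reagent: 5000 reporter trypomastigotes per well | Dosing: Compound pinned at 50 nL/well, DMSO | Schedule: 3 h host attachment, then at least 90 h co-culture | Detection: GalScreen luminescence, 60 min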
SKKanGAS inh: S. pyogenes SKKanGAS growth inhibitors in kanamycin, primary screen, streptokinase expression inhibitor project, SKKanGAS strain, BacTiter-Glo luminescence | 6 h | inhibition, % at 7.5 µM | 300,000 compounds, 1.3% hits;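 active = mean replicate score, as percent of positive control median, at least 50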;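 also: strain carries kanamycin resistance gene driven by streptokinase promoter and grows in 40 µg/ml kanamycin; loss of luminescence reflects streptokinase promoter inhibition or plain growth inhibition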
CSC inhib: cancer stem cell viability inhibitors, primary screen, luminescence; inhibition, % at 7.5 µM; cancer stem cell-like cells viability; AID 2717, 2010; 300,000 compounds, 1.1% hits; in the data active = inhibition above about 75%; tested in HMLE shEcad cells
Mdm2-MdmX inh: inhibitors of human Mdm2-MdmX association, primary screen, cell-based, luminescence, split luciferase, SaOS-2, uHTS | Protein Mdm4 (Homo sapiens) + E3 ubiquitin-protein ligase Mdm2 (Homo sapiens), … | SaOS-2 split-luciferase Mdm2/MdmX complementation | inhibition, % at 8 µM | 330,000 compounds, 3% hits | AID 485346, 2010;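 active = inhibition of at least 50% at 8 µM in the primary screen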
Target sequence (O15151 whole entry, looked up): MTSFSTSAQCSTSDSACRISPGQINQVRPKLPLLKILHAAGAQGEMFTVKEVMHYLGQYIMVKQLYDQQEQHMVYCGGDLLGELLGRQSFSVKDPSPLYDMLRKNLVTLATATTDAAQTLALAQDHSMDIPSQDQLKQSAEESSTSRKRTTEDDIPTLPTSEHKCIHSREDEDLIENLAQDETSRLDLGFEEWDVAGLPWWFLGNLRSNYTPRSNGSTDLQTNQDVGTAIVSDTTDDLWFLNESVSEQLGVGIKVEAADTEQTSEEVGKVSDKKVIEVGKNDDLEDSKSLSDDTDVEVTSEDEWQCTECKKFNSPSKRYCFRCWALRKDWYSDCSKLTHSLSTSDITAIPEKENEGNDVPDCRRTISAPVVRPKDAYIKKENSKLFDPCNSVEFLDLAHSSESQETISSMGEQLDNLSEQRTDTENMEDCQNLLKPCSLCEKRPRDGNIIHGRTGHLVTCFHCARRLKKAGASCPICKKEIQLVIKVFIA
Target sequence (Q00987 whole entry, looked up): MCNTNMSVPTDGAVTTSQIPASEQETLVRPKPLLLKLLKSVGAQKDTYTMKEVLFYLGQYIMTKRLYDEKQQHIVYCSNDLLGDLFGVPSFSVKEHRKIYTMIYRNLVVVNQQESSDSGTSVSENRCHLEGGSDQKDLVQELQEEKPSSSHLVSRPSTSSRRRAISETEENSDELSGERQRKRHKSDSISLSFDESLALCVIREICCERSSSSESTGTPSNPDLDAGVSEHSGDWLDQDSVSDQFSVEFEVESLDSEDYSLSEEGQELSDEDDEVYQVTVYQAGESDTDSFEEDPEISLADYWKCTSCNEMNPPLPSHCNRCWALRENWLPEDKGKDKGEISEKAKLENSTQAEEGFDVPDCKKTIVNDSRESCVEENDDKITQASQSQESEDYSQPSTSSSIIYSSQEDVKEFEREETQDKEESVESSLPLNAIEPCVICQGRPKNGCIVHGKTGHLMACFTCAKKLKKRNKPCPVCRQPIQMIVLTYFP
Beta cell apopt: inhibitors of cytokine-induced beta cell apoptosis, primary screen, luminescence | INS-1E cytokine-induced death, ATP luminescence, 48 h; percent of positive-control rescue, neutral wells zero | protection from apoptosis, % (test concentration not listed) | 300,000 compounds, 0.8% hits | AID 435005, 2010;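 active = Every replicate reaches about 75%, or at least half do and their mean reaches it too, limit read from the data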;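 also: higher means more ATP so stronger rescue from cytokine killing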
Calb FLC: C. albicans growth inhibition with fluconazole, primary screen, CaCi-2 strain, Alamar Blue fluorescence. 300,000 compounds, 0.57% hits. growth inhibition, % (concentration not given with the values). C. albicans CaCi-2 + fluconazole, 48 h;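 active = growth inhibition above about 58% in most replicates, limit read from the data, passing the limit was not always enough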;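 also: all wells also contain fluconazole at 8 µg/ml as a sub-toxic cotreatment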
Of the large screens only hits and unclear results are named; the others gave an inactive call.

Cc1ccc(NNC(=O)c2ccno2)cc1C	Calb FLC 93
CCN(CC(=O)NCc1ccc(F)cc1)C(=O)Cc1ccc(OC)cc1	none
O=C(Nc1nc2ccc(SC(F)F)cc2s1)c1ccc(NS(=O)(=O)c2ccc(F)c(F)c2)cc1	SKKanGAS inh 114, CSC inhib 79, Calb FLC inconclusive
COc1ccc(C(=O)OCC(=O)Nc2nnc(-c3ccccc3)o2)cc1	SKKanGAS inh 59
O=C(NCc1ccccn1)NC12CC3CC(CC(C3)C1)C2	none
O=c1cc(N2CCCCC2)c(-c2ccccc2)nn1Cc1ccc(Cl)cc1Cl	SKKanGAS inh 105.0, CSC inhib 82.7
O=C1c2[nH]nc(-c3ccccc3O)c2C(c2cccc(Cl)c2)N1Cc1ccco1 (configuration not stated)	SKKanGAS inh 49.6, CSC inhib 92.1
COc1ccc(NC(=O)CCc2nc3ccccc3c(=O)[nH]2)cc1S(=O)(=O)N1CCCCC1	none (no result: T cruzi repl, SKKanGAS inh, Calb FLC)
CC(=O)O[C@H]1CC[C@]2(C)[C@H]3CC=C4[C@@H]5[C@@H](C)[C@H](C)CC[C@]5(C(=O)O)CC[C@@]4(C)[C@]3(C)CC[C@H]2C1(C)C	SKKanGAS inh 107.2
Cc1cccc(C(=O)NNC(=S)NC(=O)c2cccs2)c1	SKKanGAS inh 76, Calb FLC 102 (no result: Beta cell apopt)
CCOC(=O)C1CCN(C(=O)C2CCCN2S(=O)(=O)c2ccc(Cl)cc2)CC1 (configuration not stated)	none
Cc1cc(NC2CCCC2)n2nc(C)c(-c3ccccc3)c2n1	T cruzi repl 60
COc1ccccc1Nc1nc(N(C)c2ccccc2)nc(N)c1[N+](=O)[O-]	none
CSc1ccccc1NC(=O)C1=CC(c2ccc(C)cc2)=NS(=O)(=O)N1C	none
CCCCCCSc1cc(-c2nc3cc(C)ccn3c2NC2CCCCC2)ccc1OC	none
CCc1cc[n+](C2=C([O-])c3ccccc3C(=O)/C2=N\S(=O)(=O)c2cccs2)cc1	SKKanGAS inh 89, Beta cell apopt 106
CCOc1ccc(S(=O)(=O)N2CCC(C(=O)NCCc3ccc(OC)c(OC)c3)CC2)cc1	none
Cc1cc(C(C)(C)C)cc(C)c1S(=O)(=O)N1CC(=O)Nc2ccccc21	none
CC1CCCC(C)N1/N=C/c1cccc(Br)c1 (configuration not stated)	none
COc1cccc(-c2nc(NC(C)C)c3ccccc3n2)c1O	Calb FLC 86 (no result: Beta cell apopt)
O=C(Cc1ccccc1)N[C@@H](Cc1ccc(O)cc1)C(=O)O	none (no result: CSC inhib, Beta cell apopt)
O=C(Nc1ccccc1F)N1CCC(NC(=O)C23CC4CC(CC(C4)C2)C3)CC1	none
CCOC(=O)c1c(NC(=O)C(=O)N/N=C/c2ccccc2O)sc2c1CCCCC2	CSC inhib 83
O=C1CSc2ccc(C(=O)Nc3cccc(S(=O)(=O)Nc4ccc(Br)cc4)c3)cc2N1	SKKanGAS inh 73.2, CSC inhib 87.3
COc1cc(C(=O)N/N=C/c2ccc(OC(=O)c3cccc(C)c3)cc2)ccc1O	SKKanGAS inh 52
Cc1ccc(CNC(=O)CNC(=O)c2ccco2)cc1	none
O=C(COc1ccccc1)Nc1nnc(-c2ccc3c(c2)CCCC3)o1	SKKanGAS inh 89, Calb FLC 82
CC1CCC2C(=O)N(c3ccc(NC4CCCCC4)c([N+](=O)[O-])c3)C(=O)C2C1 (configuration not stated)	CSC inhib 76.1
CCc1ccc(C(=O)NNC(=O)C2CC(=O)N(Cc3ccccc3)C2)cc1 (configuration not stated)	none
Cc1cccc(OCCNc2cc(N3CCOCC3)ccc2[N+](=O)[O-])c1	none
Cc1ccc(C(=O)NC(C)c2ccc(-n3ccnc3)cc2)o1 (configuration not stated)	none (no result: CSC inhib)
COc1cccc(CC(NC(C)=O)C(=O)NC2CCN(c3nnnn3-c3ccccc3)CC2)c1OC (configuration not stated)	none
COC(=O)c1c(NC(=O)CCNCc2ccco2)sc2c1CCC2	none
Cc1c(C(=O)N2CCOCC2)c(S(=O)(=O)Nc2ccccc2F)c(C)n1C	none (no result: Beta cell apopt)
CCCCOCCCNC(=S)Nc1ccc(S(=O)(=O)N2CCOCC2)cc1	none
O=C(O)c1ccc(/C=C2\SC(=S)N(Nc3ccccc3)C2=O)cc1	Beta cell apopt 91.4
CCCCOc1cccc(C(=O)NNC(=S)NC2CCCCC2)c1	Calb FLC 105 (no result: CSC inhib)
O=C(NCc1cccnc1)c1ccc([N+](=O)[O-])cc1	Beta cell apopt 103
CCOC(=O)c1c(NC(=O)c2ccccc2Br)sc2c1CCc1ccccc1-2	none
COc1ccc(OC)c(/C=C2\SC(=S)N(NS(=O)(=O)c3ccc(C)cc3)C2=O)c1	Calb FLC 88.7
O=C(CSC1=NCCS1)Nc1ccnc2ccccc12	Beta cell apopt 104.4
Cc1ccc(NC(=O)C(c2ccccc2)C2CCCC2)cc1 (configuration not stated)	none (no result: CSC inhib, Mdm2-MdmX inh, Beta cell apopt)
CC1(C)C2CC[C@]3(C)C(CC=C4[C@@H]5C[C@@](C)(CO)[C@@H](O)C[C@]5(C(=O)O)CC[C@]43C)[C@@]2(C)CC[C@@H]1O (some centres not stated)	none
CS(=O)(=O)c1ccc(-c2nnc(NC(=O)c3cccc(N4C(=O)CCC4=O)c3)o2)cc1	none (no result: Beta cell apopt)
O=C(COc1ccccc1[N+](=O)[O-])Nc1ccc2oc(=O)ccc2c1	none
Cc1ccccc1N1CCN(c2ccc(NC(=O)C3CCCCC3C(=O)O)cc2)CC1 (configuration not stated)	CSC inhib 79
O=C(NNc1ccccc1)C(=O)N1CCCCC1	CSC inhib 111 (no result: Beta cell apopt)
Cc1ccc(-c2nnc(N3CCOCC3)c3ccccc23)cc1S(N)(=O)=O	none (no result: CSC inhib, Beta cell apopt)
O=C(Cc1cccs1)N/N=C\c1ccc([N+](=O)[O-])s1	T cruzi repl 83.5, Beta cell apopt 93.9
COc1cc(/C=C(\C#N)c2nc3ccccc3s2)cc([N+](=O)[O-])c1O	Calb FLC 88 (no result: CSC inhib, Beta cell apopt)
Cc1cc(NC(=O)CCN2C(=O)C3C4CCC(C4)C3C2=O)c(C)cc1Br (configuration not stated)	none
COc1ccccc1Sc1nc(-c2ccccn2)ncc1OC	SKKanGAS inh 83
